Values after ≈ are worked out from the molar mass of the structure shown.

As a reminder, the EC50 is the concentration at which the effect is half-maximal. For orientation: inhibition means the percentage by which the read-out fell short of the control. Broadly, the solubility (kinetic) is solubility judged after dilution from a stock solution rather than from solid. In general, Papp A→B refers to how fast a substance crosses the layer from the apical side. As a reminder, the efflux ratio is a quotient of directional permeabilities that is used to spot active efflux. As usually defined, the Ki is the dissociation constant of the complex between target and ligand, obtained from inhibition or displacement.

A short description of series [1]: Neuroprotective activity in rat hippocampal neurons assessed as protection against ethanol induced cell death by measuring neuronal viability after 5 hrs by carboxyfluorescein diacetate dye based fluorimetric analysis. The series is classed as functional, Hippocampal neurone. Put shortly: (§1)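 Ethanol (30 mM) used as toxin. Viability read by CFDA fluorescence, cell death by propidium iodide. Full efficacy defined as the fluorescence of neurons without toxin.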

Series [2] in a line: Neuroprotective activity in rat hippocampal neurons assessed as protection against ethanol induced cell death after 5 hrs by propidium iodide staining based fluorimetric analysis. It is filed as functional, Hippocampal neurone. Put shortly: as §1
The nature of series [3]: Neuroprotective activity in rat hippocampal neurons assessed as protection against ammonium acetate induced cell death by measuring neuronal viability after 5 hrs by carboxyfluorescein diacetate dye based fluorimetric analysis. It is filed as functional, Hippocampal neurone. Put shortly:
(§2)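 Ammonium acetate (300 μM) used as toxin. Viability read by CFDA fluorescence, cell death by propidium iodide. Full efficacy defined as the fluorescence of neurons without toxin.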

Series [4] in a line: Neuroprotective activity in rat hippocampal neurons assessed as protection against ammonium acetate induced cell death after 5 hrs by propidium iodide staining based fluorimetric analysis. The series is classed as functional, Hippocampal neurone. Put shortly:
as §2

Series [5] can be described thus: Toxicity in rat hippocampal neurons assessed as neuronal viability after 5 hrs by carboxyfluorescein diacetate dye based fluorimetric analysis. The following applies: read-out: TC50. On the set-up: species or system Hippocampal neurone.
Series [6] deals with T1, Cannabinoid receptor 1 (Homo sapiens, UniProt P21554). Kind of series: Displacement of [3H]CP 55940 from human recombinant CB1 receptor expressed in CHO cell membranes at 10 uM after 120 mins by scintillation counting analysis. (Loss of bound radioactivity is the signal in a displacement assay; it reports binding, not function.)
The target of series [7] is Cannabinoid receptor 2 (Homo sapiens) (UniProt P34972). Kind of series: Displacement of [3H]WIN 55212-2 from human recombinant CB2 receptor expressed in CHO cell membranes at 10 uM after 120 mins by scintillation counting analysis.
The nature of series [8]: Kinetic aqueous solubility of the compound at pH 7.4.
A short description of series [9]: Apparent permeability from apical to basolateral side in human Caco cells. The following applies: Caco-2. (In general: Passage across Caco-2 layers is used to estimate intestinal permeability.)
Series [10] is described as follows: Efflux ratio of permeability from basolateral to apical over apical to basolateral side in human Caco cells. Particulars: Caco-2.
Series [11] has as its system MDR1. Kind of series: Apparent permeability from apical to basolateral side in MDCK cells expressing MDR1. The following applies: dog.
In series [12] the test system is MDR1. Kind of series: Efflux ratio of permeability from basolateral to apical over apical to basolateral side in MDCK cells expressing MDR1. The following applies: dog.
Another series is described as follows: in vitro. The following applies: rat, rat hippocampal neurons.
The target in series [13] is T1, Cannabinoid receptor 1. The series can be described thus: Displacement of [3H]CP 55940 from human CB1 receptor after 1 hr by liquid scintillation spectrometry.
Setting [14] is: Rattus norvegicus, Hippocampal neurone, 5 h, read-out: EC50.

Cannabinoid receptor 2 (Homo sapiens), sequence (P34972 whole entry): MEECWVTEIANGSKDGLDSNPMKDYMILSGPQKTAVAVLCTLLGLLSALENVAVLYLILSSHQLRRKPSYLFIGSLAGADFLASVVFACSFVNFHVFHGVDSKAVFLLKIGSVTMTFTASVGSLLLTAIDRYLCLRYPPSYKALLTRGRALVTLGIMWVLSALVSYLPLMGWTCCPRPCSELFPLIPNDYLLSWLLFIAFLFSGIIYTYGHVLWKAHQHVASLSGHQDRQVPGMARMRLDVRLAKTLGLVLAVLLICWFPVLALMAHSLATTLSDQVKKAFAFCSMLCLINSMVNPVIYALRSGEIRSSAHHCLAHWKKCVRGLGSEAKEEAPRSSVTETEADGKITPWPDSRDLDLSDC
T1 sequence (P21554 whole entry): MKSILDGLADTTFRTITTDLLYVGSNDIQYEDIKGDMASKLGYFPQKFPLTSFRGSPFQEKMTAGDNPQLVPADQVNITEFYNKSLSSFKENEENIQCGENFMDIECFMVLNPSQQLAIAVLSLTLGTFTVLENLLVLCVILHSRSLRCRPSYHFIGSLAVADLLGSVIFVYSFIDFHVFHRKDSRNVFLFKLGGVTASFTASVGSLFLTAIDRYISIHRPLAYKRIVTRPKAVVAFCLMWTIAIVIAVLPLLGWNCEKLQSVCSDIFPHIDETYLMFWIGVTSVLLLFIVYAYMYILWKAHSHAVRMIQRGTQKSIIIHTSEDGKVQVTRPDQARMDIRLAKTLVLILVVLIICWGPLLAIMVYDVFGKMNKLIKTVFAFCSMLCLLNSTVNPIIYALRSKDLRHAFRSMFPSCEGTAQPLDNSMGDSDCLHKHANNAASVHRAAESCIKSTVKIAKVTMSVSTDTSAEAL

On to `C=C(C)[C@@H]1CCC(C)=C[C@H]1c1c(O)cc(CC2COC2)cc1O`, for which the EC50 in series [1] (setting [14]) stood at 18 µM; in [2] (setting [14]) it was 10 µM; in series [3] (setting [14]) it was 35 µM; in series [4] (setting [14]), 20 µM.

On to `C=C(C)[C@@H]1CCC(C)=C[C@H]1c1c(O)cc(CCn2nccn2)cc1O`, for which the EC50 in [1] (setting [14]), in [2] (setting [14]), in series [3] (setting [14]) and in series [4] (setting [14]) was over 100 µM throughout.

As to `C=C(C)[C@@H]1CCC(C)=C[C@H]1c1c(O)cc(CCOCC)cc1O`, the concentration for a half-maximal effect (EC50) in series [1] (setting [14]) was determined as 0.3 µM; in series [2] (setting [14]), 3 µM; in series [3] (setting [14]), 36 µM; in [4] (setting [14]), 0.2 µM.

As for `C=C(C)[C@@H]1CCC(C)=C[C@H]1c1c(O)cc(CCN2CCOCC2)cc1O`, the 50% effective concentration (EC50) was 5 µM in series [1] (setting [14]), 24 µM in [2] (setting [14]), over 100 µM in series [3] (setting [14]) and 20 µM in [4] (setting [14]).

`C=C(C)[C@@H]1CCC(C)=C[C@H]1c1c(O)cc(CC2CN(C(C)=O)C2)cc1O`: the EC50 in series [1] (setting [14]) amounted to 0.08 µM; in series [2] (setting [14]), 0.05 µM; in [3] (setting [14]), 0.04 µM; in series [4] (setting [14]), 0.04 µM. Also, the CC50 at 5 h in series [5] is 300 µM. Further, the results for the inhibition (at Cannabinoid receptor 1 [6]; in series [7]) were 13% and 56%, respectively. Further, the kinetic solubility in [8] worked out at 87 µM (≈ 30.9 µg/mL). For the same molecule, the figures for the Papp A→B (in [9]; in the series with MDR1 [11]) were 49 ×10⁻⁶ cm/s and 35 ×10⁻⁶ cm/s, respectively. In addition, the efflux ratio in series [10] is 0.53; in the series on MDR1 [12], 1.02. In addition, the selectivity ratio at 5 h in “in vitro” was determined as 7500.

Consider `C=C(C)[C@@H]1CCC(C)=C[C@H]1c1c(O)cc(CCn2ccnn2)cc1O`, for which the EC50 stood at 5 µM in series [1] (setting [14]), 2 µM in series [2] (setting [14]), 3 µM in series [3] (setting [14]) and 1 µM in [4] (setting [14]). In addition, in series [5], the CC50 at 5 h was over 100 µM. Also, the figures for the inhibition (at Cannabinoid receptor 1 [6]; in series [7]) were 6% and 1%, respectively.

Turning to `C=C(C)[C@@H]1CCC(C)=C[C@H]1c1c(O)cc(CC2CN(C)C2)cc1O`, the half-maximal effective concentration (EC50) entry in series [1] (hippocampal neurone), in [2] (hippocampal neurone), in series [3] (hippocampal neurone) and in series [4] (hippocampal neurone) was “ND(toxic)” in each case.

For the molecule `C=C(C)[C@@H]1CCC(C)=C[C@H]1c1c(O)cc(CC(=O)N2CCOCC2)cc1O`, the concentration giving a half-maximal response (EC50) in series [1] (setting [14]), in series [2] (setting [14]), in series [3] (setting [14]) and in series [4] (setting [14]) was over 100 µM each time.

At Cannabinoid receptor 1 [13], `CCCCCCC(C)(C)c1cc(O)c(C2CCCCC2)c(O)c1` displayed an inhibition constant (Ki) of 0.011 µM.

With `C=C(C)[C@@H]1CCC(C)=C[C@H]1c1c(O)cc(CCCCC)cc1O` [CANNABIDIOL], the EC50 in series [1] (setting [14]) amounted to 1 µM; in series [2] (setting [14]), 3 µM; in series [3] (setting [14]), 2 µM; in [4] (setting [14]) it was 4 µM. Besides, the CC50 at 5 h in [5] stood at 33 µM. Besides, the solubility (kinetic) in series [8] was determined as 17 µM (≈ 5.35 µg/mL). The apical-to-basolateral permeability (Papp A→B) is under 1.5 ×10⁻⁶ cm/s in series [9] and under 2.23 ×10⁻⁶ cm/s in the series with MDR1 [11].

As for `C=C(C)[C@@H]1CCC(C)=C[C@H]1c1c(O)cc(CCCCC(=O)O)cc1O`, the EC50 is 10 µM in series [1] (setting [14]), 7 µM in series [2] (setting [14]), 4 µM in series [3] (setting [14]) and 30 µM in series [4] (setting [14]).

In the case of `C=C(C)[C@@H]1CCC(C)=C[C@H]1c1c(O)cc(CCNC(C)=O)cc1O`, the EC50 in [1] (setting [14]) is 30 µM; in series [2] (setting [14]), 17 µM; in [3] (setting [14]) it was over 100 µM; in series [4] (setting [14]), over 100 µM.

Regarding `C=C(C)[C@@H]1CCC(C)=C[C@H]1c1c(O)cc(O)cc1CC1CN(C(C)=O)C1`, the concentration giving a half-maximal response (EC50) in series [1] (setting [14]), in series [2] (setting [14]), in series [3] (setting [14]) and in series [4] (setting [14]) was over 100 µM each time.

Turning to `C=C(C)[C@@H]1CCC(C)=C[C@H]1c1c(O)cc(CCCCCO)cc1O`, the concentration for a half-maximal effect (EC50) in series [1] (setting [14]) is 54 µM; in series [2] (setting [14]) it was over 100 µM; in series [3] (setting [14]) it was over 100 µM; in series [4] (setting [14]) it was over 100 µM.

For `C=C(C)[C@@H]1CCC(C)=C[C@H]1c1c(O)cc(CC2CN(C(=O)OCC)C2)cc1O`, the half-maximal effective concentration (EC50) worked out at 0.03 µM in series [1] (setting [14]), 0.02 µM in series [2] (setting [14]), 0.11 µM in series [3] (setting [14]) and 0.05 µM in series [4] (setting [14]). Further, the CC50 at 5 h in [5] was over 100 µM. Besides, the inhibition came to 19% on Cannabinoid receptor 1 [6] and 37% in series [7]. This molecule also displayed a solubility (kinetic) in [8] of 16.6 µM (≈ 6.4 µg/mL). Further, the Papp A→B in series [9] worked out at 22 ×10⁻⁶ cm/s; in the series with MDR1 [11], 11 ×10⁻⁶ cm/s. The efflux ratio in series [10] is 0.5; with MDR1 [12], 0.97. Besides, the selectivity ratio at 5 h in “in vitro” stood at 900.

For the origin of these results see ChEMBL document CHEMBL3808335, “Discovery of KLS-13019, a Cannabidiol-Derived Neuroprotective Agent, with Improved Potency, Safety, and Permeability” (ACS Med Chem Lett, 2016).
